According to ChEMBL document CHEMBL4334441, “Exploitation of Antibiotic Resistance as a Novel Drug Target: Development of a β-Lactamase-Activated Antibacterial Prodrug” (J Med Chem, 2019):
In brackets after ≈: the same amount, converted by molar mass.

Key:
[1] = Prodrug activation in Escherichia coli CFT073 expressing NDM1 assessed as bacterial NDM1-mediated ciprofloxacin release by measuring growth inhibition incubated for 18 hr by broth microdilution method; conditions: bacteria
Method in brief: (§1)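 MIC determination in E. coli CFT073, either wild type or carrying pSU18 (empty pEMP, or encoding CTX-M, NDM-1 or KPC). Dose–response growth curves were run, and each point is the mean ± SEM of n = 3. The MIC is the minimal concentration that inhibits bacterial growth.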

[2] = Prodrug activation in ciprofloxacin sensitive Escherichia coli isolate EC11 expressing bacterial beta lactamase CTX-M-15 assessed as bacterial CTX-M-15-mediated ciprofloxacin release by measuring growth inhibition incubated for 18 hrs by broth microdilution method
Bacteria = assay: Prodrug activation assessed as bacterial N-terminal His6-tagged CTX-M-15-mediated ciprofloxacin release by measuring inhibition of DNA gyrase activity 1 uM by SYBR Safe DNA gel staining-based agarose gel electrophoresis relative to control
Method in brief: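 Cell-free assay using recombinant DNA gyrase with relaxed pBR322 plasmid DNA as substrate. Compounds were incubated with the gyrase and DNA in the absence or presence of purified recombinant β-lactamase CTX-M-15.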

Escherichia coli [3] = assay: Growth inhibition of Escherichia coli CFT073 expressing pSU18 incubated for 18 hrs in presence of human serum; assay type: organism-based
Method in brief: (§2)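 MIC assay in E. coli CFT073 carrying pSU18 (empty pEMP or encoding CTX-M-1), run in the presence of human serum. The read-out is the minimal concentration inhibiting bacterial growth.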

[4] = Ratio of prodrug activation in Escherichia coli CFT073 expressing beta lactamase CTX-M-1 assessed as bacterial CTX-M-1-mediated ciprofloxacin release by measuring bactericidal activity to bactericidal activity against Escherichia coli CFT073 expressing pSU18
[5] = Prodrug activation in Escherichia coli CFT073 expressing KPC3 assessed as bacterial KPC3-mediated ciprofloxacin release by measuring growth inhibition incubated for 18 hr by broth microdilution method; conditions: bacteria; method in brief: as §1
[6] = Prodrug activation in ciprofloxacin sensitive Escherichia coli isolate EC17 expressing bacterial beta lactamase CTX-M-15 assessed as bacterial CTX-M-15-mediated ciprofloxacin release by measuring growth inhibition incubated for 18 hrs by broth microdilution method
[7] = Prodrug activation in Escherichia coli CFT073 expressing beta lactamase CTX-M-1 assessed as bacterial CTX-M-1-mediated ciprofloxacin release by measuring growth inhibition incubated for 18 hrs by broth microdilution method; conditions: bacteria; method in brief: as §1
[8] = Prodrug activation in ciprofloxacin-resistant Escherichia coli isolate EC19 expressing bacterial beta lactamase CTX-M-15 assessed as bacterial CTX-M-15-mediated ciprofloxacin release by measuring growth inhibition incubated for 18 hrs by broth microdilution method
Escherichia coli [9] = assay: Bactericidal activity against Escherichia coli CFT073 expressing pSU18 assessed as reduction in colony forming units at 78 nM measured after 6 hrs; assay type: ADME, organism-based; conditions: in vivo, 0.078 µM
Method in brief: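 Time-kill assay on uropathogenic E. coli CFT073 carrying pSU18, either empty (pEMP, β-lactamase coding sequence absent) or encoding CTX-M-1. Cells were left untreated or exposed to drug, and viability was followed over time by CFU counts, with a 6 h incubation read-out.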

[10] = Prodrug activation in ciprofloxacin-resistant Escherichia coli isolate EC13 expressing bacterial beta lactamase CTX-M-15 assessed as bacterial CTX-M-15-mediated ciprofloxacin release by measuring growth inhibition incubated for 18 hrs by broth microdilution method
Escherichia coli [11] = assay: Growth inhibition of ciprofloxacin-susceptible Escherichia coli CFT073 harboring pSU18 incubated for 18 hrs by broth microdilution method; assay type: organism-based; conditions: in vivo; method in brief: as §1
[12] = Prodrug activation in ciprofloxacin sensitive Escherichia coli isolate EC16 expressing bacterial beta lactamase CTX-M-15 assessed as bacterial CTX-M-15-mediated ciprofloxacin release by measuring growth inhibition incubated for 18 hrs by broth microdilution method
Enterococcus faecalis [13] = assay: Effect on growth of Enterococcus faecalis GW01 incubated for 18 hrs by broth microdilution method; assay type: organism-based; conditions: in vivo
Enterococcus faecalis [14] = assay: Effect on growth of Enterococcus faecalis ATCC 29212 incubated for 18 hrs by broth microdilution method; assay type: organism-based; conditions: in vivo
[15] = Prodrug activation in ciprofloxacin-resistant Escherichia coli isolate EC12 expressing bacterial beta lactamase CTX-M-15 assessed as bacterial CTX-M-15-mediated ciprofloxacin release by measuring growth inhibition incubated for 18 hrs by broth microdilution method
Escherichia coli [16] = assay: Growth inhibition of Escherichia coli CFT073 incubated for 18 hrs by broth microdilution method; assay type: organism-based; conditions: in vivo; method in brief: as §1
[17] = Prodrug activation in Escherichia coli CFT073 expressing beta lactamase CTX-M-1 assessed as bacterial CTX-M-1-mediated ciprofloxacin release by measuring growth inhibition incubated for 18 hrs in presence of human serum by broth microdilution method; conditions: bacteria; method in brief: as §2

CC(=O)N[C@@H]1C(=O)N2C(C(=O)O)=C(COC(=O)c3cn(C4CC4)c4cc(N5CCNCC5)c(F)cc4c3=O)CS[C@H]12
MIC [1]: 0.04 µg/mL (≈ 0.0683 µM) | growth inhibition (GI) [2]: Active | inhibition (Bacteria): > 50% | Activity (Escherichia coli [3]): Non-Toxic | Ratio [4]: > 100 | MIC [5]: 0.04 µg/mL (≈ 0.0683 µM) | growth inhibition (GI) [6]: Active | MIC [7]: 0.04 µg/mL (≈ 0.0683 µM) | growth inhibition (GI) [8]: Not Active | Activity (Escherichia coli [9]): Non-Toxic | growth inhibition (GI) [10]: Not Active | MIC (Escherichia coli [11]): 0.18 µg/mL (≈ 0.307 µM) | growth inhibition (GI) [12]: Active | Activity (Enterococcus faecalis [13]): Non-Toxic | Activity (Enterococcus faecalis [14]): Non-Toxic | growth inhibition (GI) [15]: Not Active | MIC (Escherichia coli [16]): 0.18 µg/mL (≈ 0.307 µM) | growth inhibition (GI) [17]: Active
